According to publication PMC10125367 (ACS Bio & Med Chem Au, 2022):
Values belong to the compound of their own block, whether it stands above or below them.

Key:
[1] = biological target: T1, KRAS(WT) (Homo sapiens, UniProt P01116); test: Microscale thermophoresis; format: binding; conditions: Kd from MST, GDP-bound KRAS(WT)
[2] = biological target: T2, KRAS(G12D) (Homo sapiens, UniProt P01116, G12D); test: Microscale thermophoresis; format: binding; conditions: Kd from MST, GDP-bound KRAS(G12D)
[3] = biological target: KRAS(G12C) (Homo sapiens, UniProt P01116, G12C); test: Microscale thermophoresis; format: binding
[4] = biological target: KRAS(Q61H) (Homo sapiens, UniProt P01116, Q61H); test: Microscale thermophoresis; format: binding
[5] = biological target: GDP-KRAS(WT) (Homo sapiens, UniProt P01116); test: Isothermal titration calorimetry; format: binding; conditions: Kd from ITC, GDP-bound KRAS(WT), 25 °C
[6] = biological target: GDP-KRAS(G12D) (Homo sapiens, UniProt P01116, G12D); test: Isothermal titration calorimetry; format: binding
[7] = biological target: GDP-KRAS(G12C) (Homo sapiens, UniProt P01116, G12C); test: Isothermal titration calorimetry; format: binding
[8] = biological target: GDP-KRAS(Q61H) (Homo sapiens, UniProt P01116, Q61H); test: Isothermal titration calorimetry; format: binding
[9] = biological target: GDP-KRAS(G13D) (Homo sapiens, UniProt P01116, G13D); test: Isothermal titration calorimetry; format: binding
[10] = biological target: NRAS (Homo sapiens, UniProt P01111); test: Thermal shift assay; format: binding; conditions: 50 μM compound
NRAS, sequence (P01111 whole entry): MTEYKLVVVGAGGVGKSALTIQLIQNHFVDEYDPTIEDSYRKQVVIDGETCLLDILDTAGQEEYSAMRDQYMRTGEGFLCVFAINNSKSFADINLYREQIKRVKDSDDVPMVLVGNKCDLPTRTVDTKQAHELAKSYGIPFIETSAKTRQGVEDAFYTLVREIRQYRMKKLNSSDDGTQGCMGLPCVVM

[11] = biological target: HRAS (Homo sapiens, UniProt P01112); test: Thermal shift assay; format: binding; conditions: 50 μM compound
HRAS, sequence (P01112 whole entry): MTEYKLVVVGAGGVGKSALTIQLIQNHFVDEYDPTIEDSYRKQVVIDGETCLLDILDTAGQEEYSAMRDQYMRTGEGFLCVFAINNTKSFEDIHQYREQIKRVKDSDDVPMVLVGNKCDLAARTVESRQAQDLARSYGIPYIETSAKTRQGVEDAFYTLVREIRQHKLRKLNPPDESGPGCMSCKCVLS

[12] = biological target: T1, KRAS(WT); test: Intrinsic fluorescence; format: binding; conditions: 0 to 50 µM ligand, 2 µM KRAS; qualitative
[13] = biological target: T2, KRAS(G12D); test: Intrinsic fluorescence; format: binding; conditions: 0 to 50 µM ligand, 2 µM KRAS; qualitative
[14] = biological target: T1, KRAS(WT); test: Intrinsic GDP/GTP nucleotide exchange; format: biochemical
Method in brief: (§1)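 Recombinant KRAS(WT), BODIPY-GTP (BGTP) and, for SOS-mediated exchange, SOS are each at 0.5 μM. Buffer is 25 mM Tris Cl pH 7.5, 50 mM NaCl, 10 mM MgCl2, with test compound at 0–50 μM. Fluorescence rise on BGTP binding is normalised to the 60 s and KRAS-alone maximum values. Rates come from linear (intrinsic) or single-exponential (SOS) fits, and EC50 from fitting rate versus concentration.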

[15] = biological target: KRAS(WT) with SOS (Homo sapiens, UniProt P01116); test: SOS-mediated GDP/GTP nucleotide exchange; format: biochemical
Method in brief: as §1

[16] = biological target: KRAS (Homo sapiens, UniProt P01116); test: Intrinsic nucleotide release; format: biochemical; conditions: 50 µM ligand, 100 µM GTP
[17] = biological target: KRAS with SOS (Homo sapiens, UniProt P01116); test: SOS-mediated nucleotide release; format: biochemical; conditions: 50 µM ligand, 100 µM GTP, 0.5 µM SOS
[18] = biological target: KRAS(G12D)-RafRBD interaction (Homo sapiens, UniProt P01116, G12D); test: RBD pull-down assay in BHK cell lysates; format: cell-based, baby hamster; conditions: lysates treated with 10 μM or more, 1 h
Method in brief: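 GTP-bound GFP-KRAS(G12D) and endogenous RAS were pulled down with GST-c-Raf RBD and detected by western blot, with total GFP-KRAS(G12D) and total RAS as loading controls. Signals were normalised to DMSO and averaged over three independent experiments, with unpaired Student's t test.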

[19] = system: BHK cells expressing GFP-tagged KRAS(G12D); test: Cell signaling assay; format: cell-based, baby hamster
Method in brief: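 Whole-cell lysates were immunoblotted for phospho-c-Raf, phospho-ERK and phospho-AKT, with vinculin as loading control. Levels were quantified relative to DMSO, averaged from three independent experiments and compared by unpaired Student's t test.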

[20] = system: cancer cells expressing various mutants of KRAS; test: Cell proliferation, summary; format: cell-based
[21] = system: MDR1 (P-gp); test: Permeability and efflux in MDR1-MDCK cell monolayer system; format: in vitro ADME; conditions: dog
[22] = system: MDR1-MDCK cell monolayer; test: as above; format: in vitro ADME; conditions: corrected for cell volume on donor side
[23] = system: MDR1; test: as above; format: in vitro ADME; conditions: dog, MDCK-MDR1
[24] = Microsomal stability; format: in vitro ADME; conditions: mouse, microsomes
[25] = Microsomal stability; format: in vitro ADME; conditions: rat, microsomes
[26] = Microsomal stability; format: in vitro ADME; conditions: human, microsomes
[27] = system: MIAPaCa-2 xenograft tumor; test: MIAPaCa-2 subcutaneous xenograft tumor model; format: in vivo, mouse; conditions: 5 mg/kg IP
Method in brief: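 Nude mice received MIAPaCa-2 cells subcutaneously in the hind flank and were split after 3 days into groups of equal mean tumour volume (8 vehicle, 7 treated). Dosing was 5 mg/kg test compound in corn oil, or DMSO in corn oil, intraperitoneally 5 days/week. Caliper volumes, (length × width²)/2, were taken twice weekly and body weights weekly. Tumour lysates were blotted for p-ERK, total ERK and GAPDH.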

[28] = system: SOS; conditions: read-out: IC50 in vitro; inhibits SOS; ref 20 Kessler, et al.; cited from earlier work
[29] = system: Raf; conditions: read-out: IC50 in vitro; inhibits Raf; ref 20 Kessler, et al.; cited from earlier work
[30] = MDCK-MDR1, Papparent efflux ratio (ER)

SMILES: O=C(O)c1cc(NC(=O)C2CC2c2ccccc2)ccc1O (centres unmarked) [ACA-14, 2-hydroxy-5-{[(2-phenylcyclopropyl)carbonyl]amino} benzoic acid]
Kd [1]: 4.5 ± 1.5 µM
Kd [2]: > 50 µM
Kd [3]: 0.34 ± 0.07 µM
Kd [4]: 0.02 ± 0.01 µM
Kd [5]: 1.1 µM
Kd [6]: 45.9 µM
Kd [7]: 11.8 µM
Kd [8]: 1.04 µM
Kd [9]: 34.1 µM
Change in melting temperature (Tm) [10]: no measurable change
Change in melting temperature (Tm) [11]: no measurable change
Change in intrinsic fluorescence of the compound on mixing with protein [12]: concentration-dependent changes
Change in intrinsic fluorescence of the compound on mixing with protein [13]: concentration-dependent changes
EC50 [14]: 3.8 ± 0.6 µM
EC50 [15]: 2.1 ± 0.4 µM
Effect on rate of intrinsic GDP release [16]: lack of effect
Effect on rate of SOS-mediated GDP release [17]: lack of effect
Level of GFP-tagged GTP-KRAS(G12D) pulled down by c-Raf RBD [18]: significantly reduced
Level of endogenous RAS pulled down by c-Raf RBD [18]: significantly reduced
Concentration required to inhibit MAPK signaling [19]: > 20 µM
Level of phosphorylated ERK (p-ERK) ([19]; 3 h, serum-starved): significantly reduced
Level of phosphorylated c-Raf (p-cRaf) ([19]; 3 h, serum-starved): significantly reduced
p-AKT level ([19]; 3 h, serum-starved, concentration range tested): little effect
Concentration required to inhibit proliferation [20]: > 20 µM
efflux ratio [21, 30]: 0.65
efflux ratio ([21]; MDCK-MDR1, Pexact efflux ratio): 0.72
Pexact, A > B [22]: 53.55 nm/s
Pexact, B > A [22]: 38.33 nm/s
Papp A→B [23]: 54.2 nm/s
Papp B→A [23]: 35.1 nm/s
Intrinsic clearance [24]: < 0.3 mL/min/g
half-life [24]: > 3 h
Intrinsic clearance [25]: < 0.3 mL/min/g
half-life [25]: > 3 h
Intrinsic clearance [26]: < 0.3 mL/min/g
half-life [26]: > 3 h
Weight gain of treated mice ([27]; nude mice, 5 days per week): did not affect weight gain
Tumor growth ([27]; nude mice, 5 days per week, maintained until day 20): small but statistically significant reduction
ERK activation within tumors (p-ERK western blot) ([27]; tumor lysates): small but significant reduction

SMILES: Cn1cnc(Cn2ccc3ccc(CNCc4[nH]c5ccccc5c4[C@H]4NC(=O)c5ccc(O)cc54)cc32)c1 [BI-2852]
IC50 [28]: 0.5 to 0.7 µM
IC50 [29]: 0.5 to 0.7 µM

efflux ratio [21, 30]: 10.3
efflux ratio ([21]; MDCK-MDR1, Pexact efflux ratio): 16.9
Pexact, A > B [22]: 14.36 nm/s
Pexact, B > A [22]: 243.25 nm/s
Papp A→B [23]: 16.5 nm/s
Papp B→A [23]: 171 nm/s
SMILES: CC(C)CN(C[C@@H](O)[C@H](Cc1ccccc1)NC(=O)O[C@H]1CCOC1)S(=O)(=O)c1ccc(N)cc1 [amprenavir]

efflux ratio [21, 30]: 0.48
efflux ratio ([21]; MDCK-MDR1, Pexact efflux ratio): 0.52
Pexact, A > B [22]: 399.79 nm/s
Pexact, B > A [22]: 207.15 nm/s
Papp A→B [23]: 312 nm/s
Papp B→A [23]: 150 nm/s
SMILES: CC(C)NCC(O)COc1cccc2ccccc12 (centres unmarked) [propranolol]
